From ChEMBL document CHEMBL5608214, “Novel tetrasubstituted 5-Arylamino pyrazoles able to interfere with angiogenesis and Ca2+ mobilization” (Eur J Med Chem, 2024) come the findings set out here.

Active and inactive are the calls of the source. No cut-off for these calls is given here.

Data set [1] has as its system SK-OV-3. Kind of data set: Antiproliferative activity against human SK-OV-3 cells assessed as cell growth at 10 uM incubated for 48 hrs by MTT assay relative to control. It counts as functional. The note with it: read-out: Activity. In short, it runs like this: (§1)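 Cells in DMEM with 10 % FBS, 2 mM glutamine and pen-strep, 37 °C, 5 % CO₂, plated to reach 80–90 % confluence at endpoint. At 16 h, compounds were added from a 10 mM DMSO stock to 10 μM final. After 48 h, MTT (2 mg/mL in PBS) was added for 4 h, formazan dissolved in DMSO, and OD read at 570 nm. Results are % of solvent control; three runs, six replicates each, mean ± SD.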

Data set [2] concerns HUVEC. As to the kind of experiment: Anti-angiogenetic activity in human HUVEC cells assessed as relative tube length at 10 uM incubated for 12 hrs in presence of tumor secretome from human MIA PaCa-2 cell supernatant by microscopy (reference value: 108). It counts as functional.
Data set [3] has as its system HUVEC. Kind of data set: Effect on conformation of actin filament organization in human HUVEC cells at 10 uM treated for 24 hrs by immunofluorescence assay. It counts as functional, cell-based. In short, it runs like this: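 HUVEC were left untreated or treated 24 h at 10 μM final. Cells were then fixed on coverslips in 4 % paraformaldehyde, permeabilized with 0.2 % Triton X-100 and blocked with 20 % goat serum. F-actin was stained with FITC-phalloidin (5 µg/ml, 2 h, room temperature, dark) and nuclei with Hoechst 33342. Cells were imaged by confocal microscopy.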

Data set [4] relates to SK-BR-3. As to the kind of experiment: Antiproliferative activity against human SK-BR-3 cells assessed as cell growth at 10 uM incubated for 48 hrs by MTT assay relative to control. It counts as functional. Conditions: read-out: Activity. In short, it runs like this:
as §1
Background: Tetrazolium dyes change colour on reduction, which living cells bring about.

Data set [5] can be described thus: Antiproliferative activity against human HUVEC cells assessed as cell growth at 10 uM incubated for 48 hrs by MTT assay relative to control. The note with it: read-out: Activity. It counts as toxicity, cell-based. In short, it runs like this: as §1
Data set [6] relates to SK-MEL-28. Kind of data set: Antiproliferative activity against human SK-MEL-28 cells assessed as cell growth at 10 uM incubated for 48 hrs by MTT assay relative to control. It counts as functional. The note with it: read-out: Activity. In short, it runs like this:
as §1

Data set [7] in a line: Antiproliferative activity against human GM06114 cells assessed as cell growth at 10 uM incubated for 48 hrs by MTT assay relative to control. It counts as toxicity, cell-based. The note with it: read-out: Activity. In short, it runs like this:
as §1

Data set [8] has as its system MCF7. Kind of data set: Antiproliferative activity against human MCF7 cells assessed as cell growth at 10 uM incubated for 48 hrs by MTT assay relative to control. It counts as functional. Conditions: read-out: Activity. In short, it runs like this:
as §1

In data set [9] the test system is MDA-MB-231. Kind of data set: Antiproliferative activity against human MDA-MB-231 cells assessed as cell growth at 10 uM incubated for 48 hrs by MTT assay relative to control. It counts as functional. The note with it: read-out: Activity. In short, it runs like this: as §1
In data set [10] the test system is HeLa. Kind of data set: Antiproliferative activity against human HeLa cells assessed as cell growth at 10 uM incubated for 48 hrs by MTT assay relative to control. The note with it: read-out: Activity. It counts as functional. The gist of the method:
as §1

The test system of data set [11] is HUVEC. As to the kind of experiment: Anti-angiogenetic activity in human HUVEC cells assessed as number of tube branching points at 10 uM incubated for 12 hrs in presence of tumor secretome from human MIA PaCa-2 cell supernatant by microscopy (reference value: 17). It counts as functional.
Data set [12] concerns HUVEC. As to the kind of experiment: Inhibition of cell invasion in human HUVEC cells at 10 uM incubated for 24 hrs by transwell assay. It counts as functional, cell-based. The gist of the method:
(§2)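 Transwell inserts with 8.0 pore size were coated with Matrigel 1:3 in serum-free medium. HUVEC (2 × 10⁴/insert) went in serum-free medium in the upper chamber, with treatments (10 μM) in growth medium below, for 24 h at 37 °C. Filters were fixed in 4 % paraformaldehyde then methanol and stained with 0.5 % crystal violet. Cells on the lower surface were counted in ten random fields at 10×. n = 3.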

Data set [13] deals with HUVEC. As to the kind of experiment: Inhibition of cell invasion in human HUVEC cells assessed as number of cells at 10 uM incubated for 24 hrs by transwell assay. It counts as functional. In short, it runs like this: as §2
Data set [14] relates to A549. As to the kind of experiment: Antiproliferative activity against human A549 cells assessed as cell growth at 10 uM incubated for 48 hrs by MTT assay relative to control. It counts as functional. The note with it: read-out: Activity. In short, it runs like this:
as §1

Data set [15] deals with HUVEC. Kind of data set: Anti-angiogenetic activity in human HUVEC cells assessed as number of tube branching points at 10 uM incubated for 12 hrs by microscopy. It counts as functional. In short, it runs like this:
(§3)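 HUVEC seeded at 2 × 10⁴ cells/well onto gelled Matrigel (mixed 1:1 with EGM-2, set 30 min at 37 °C). Cells were exposed to test agents at 10 μM for 12 h with no stimulus; untreated wells served as control. Tube long axis and branching points were counted in 10 random fields per well at 10× (Angiogenesis Analyzer), giving mean tube length per well. Mean of at least three independent experiments.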

In data set [16] the test system is HUVEC. As to the kind of experiment: Anti-angiogenetic activity in human HUVEC cells assessed as reduction in tube branching at 10 uM incubated for 12 hrs by microscopy. It counts as functional, cell-based. The gist of the method:
as §3

Data set [17] relates to HepG2. Kind of data set: Antiproliferative activity against human HepG2 cells assessed as cell growth at 10 uM incubated for 48 hrs by MTT assay relative to control. Conditions: read-out: Activity. It counts as functional. The gist of the method:
as §1

Data set [18] has as its system HUVEC. As to the kind of experiment: Anti-angiogenetic activity in human HUVEC cells assessed as reduction in tube length at 10 uM incubated for 12 hrs by microscopy. It counts as functional, cell-based. In short, it runs like this: as §3
The nature of data set [19]: Effect on intracellular calcium signaling in human HUVEC cells assessed as inhibition of calcium mobilization by measuring fluorescence intensity at 10 uM incubated for 1 hr by Fluo-4 a.m. cytofluorimetric assay relative to control. It counts as functional. Also noted: scale not given: the % may be the effect or the level left. In short, it runs like this:
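Trypsinized HUVEC at 5 × 10⁵/ml were treated with compounds at 10 μM in PBS for 1 h at room temperature, washed, then loaded with 2.5 μM Fluo-4 AM (0.06 % DMSO final) for 45 min at 37 °C. Fluorescence was read by flow cytometry with a 530/30 filter. Ionomycin served as positive control and EDTA (added 15 min before) as negative control. n = 3, mean ± SD.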
In general terms: Calcium assays in cells follow changes in intracellular calcium, usually with a dye or a luminescent sensor.

Data set [20] has as its system HUVEC. Kind of data set: Anti-angiogenetic activity in human HUVEC cells assessed as relative tube length at 10 uM incubated for 12 hrs by microscopy. It counts as functional. In short, it runs like this: as §3
The test system of data set [21] is HUVEC. As to the kind of experiment: Inhibition of cell migration in human HUVEC cells at 10 uM incubated for 24 hrs by wound healing assay. It counts as functional, cell-based. The gist of the method:
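Confluent HUVEC monolayers (2 × 10⁵/well, 24 h) were scratched with a p10 tip and treated at 10 μM with mitomycin C 10 μg/ml to block mitosis. Wounds were photographed at 0 and 24 h (4× phase contrast). Migration was taken as the change in distance covered by the wound edges. n = 3 independent experiments, mean ± SD.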

Consider `CCCC(O)Cn1nc(Nc2ccccc2)c(C(=O)OCC)c1N` (stereo not given), for which the growth at 10 µM in data set [1] came out at 104%; in data set [4], 107%; in data set [6], 97%; in data set [8], 110%; in data set [9], 103%; in data set [10] it was 97%. For the same molecule, the growth at 10 µM in data set [14] was determined as 115%; in data set [17] it was 106%. Moreover, the Activity in [2] is on record as 55; in data set [11], approximately 8; in data set [13] it was 364; in [15], less than 15; in data set [19], 23%; in data set [20], less than 20. Besides, the result in data set [3], in data set [16] and in data set [18] was Active. Further, the results for the viability at 48 h, 10 µM in data set [5] and in data set [7] were 100% and 112%, respectively. Besides, the inhibition result in [12] and in [21] was “Active” in each case.
Turning to `CCCC(O)Cn1nc(Nc2cccc(Cl)c2)c(C(=O)OCC)c1N` (stereo not given), the growth at 10 µM in [1] came to 118%; in data set [4], 113%; in [6] it was 122%; in [8], 95%; in data set [9] it was 168%; in [10] it was 100%. Also, the growth at 10 µM turned out to be 85% in data set [14] and 90% in [17]. Besides, the Activity in data set [2] is on record as 55; in data set [11], approximately 8; in data set [13] it was 491; in data set [19], 21%. Further, the outcome in data set [3], in [16] and in data set [18] was Active. The results for the viability at 48 h, 10 µM in data set [5] and in data set [7] were 97% and 82%, respectively. The inhibition result in data set [12] and in [21] was “Active” in each case.
